{"source": "ChEMBL document CHEMBL1139083", "about": "“Discovery of 2-iminobenzimidazoles as a new class of trypanothione reductase inhibitor by high-throughput screening” (Bioorg Med Chem Lett, 2007)", "key": {"[1]": {"tested_on": "Trypanosoma brucei rhodesiense", "experiment": "Inhibition of Trypanosoma brucei rhodesiense trypanothione reductase at 25 uM"}, "[2]": {"experiment": "Inhibition of Trypanosoma brucei rhodesiense trypanothione reductase", "how_it_was_run": "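Automated photometric TR assay adapted to 384-well format. The rate of TNB formation was followed continuously at 412 nm for 15 min at room temperature.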"}, "[3]": {"tested_on": "Trypanosoma brucei rhodesiense", "experiment": "Trypanocidal activity against Trypanosoma brucei rhodesiense", "format": "functional, organism-based"}, "[4]": {"tested_on": "HT-29", "experiment": "Cytotoxicity against human HT29 cells", "format": "functional, cell-based"}, "[5]": {"biological_target": "T1, Glutathione reductase, mitochondrial (Homo sapiens, UniProt P00390)", "T1 sequence (P00390 whole entry)": "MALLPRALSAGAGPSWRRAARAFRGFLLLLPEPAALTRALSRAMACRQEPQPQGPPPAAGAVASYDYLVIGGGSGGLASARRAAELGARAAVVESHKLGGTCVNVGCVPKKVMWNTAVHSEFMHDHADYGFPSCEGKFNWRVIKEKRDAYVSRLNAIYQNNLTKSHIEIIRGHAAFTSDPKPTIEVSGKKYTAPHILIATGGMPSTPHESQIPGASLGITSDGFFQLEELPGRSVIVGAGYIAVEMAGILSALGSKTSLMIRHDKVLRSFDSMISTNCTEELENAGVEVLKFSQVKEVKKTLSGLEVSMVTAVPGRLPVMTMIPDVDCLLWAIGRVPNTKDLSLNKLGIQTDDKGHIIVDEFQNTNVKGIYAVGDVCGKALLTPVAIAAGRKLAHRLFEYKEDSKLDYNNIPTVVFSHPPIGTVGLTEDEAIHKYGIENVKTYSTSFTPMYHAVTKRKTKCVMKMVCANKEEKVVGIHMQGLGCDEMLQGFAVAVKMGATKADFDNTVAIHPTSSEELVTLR", "experiment": "Inhibition of human glutathione reductase", "how_it_was_run": "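GR assay adapted from the TR screening protocol, using higher enzyme and G[S]₂ levels because of the higher K_m. The rate of TNB formation was recorded continuously at 412 nm over 15 min at room temperature.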"}}}
{"smiles": "CCN(CC)CCn1c(=N)n(CC(=O)c2ccc(C)cc2)c2ccccc21", "values": [{"measurement": "inhibition", "setting": "[1]", "result": 91, "unit": "%"}, {"measurement": "IC50", "setting": "[2]", "result": 7, "unit": "µM"}]}
{"smiles": "COc1ccc(C(O)Cn2c(=N)n(CCN3CCCCC3)c3ccccc32)cc1", "note": "(stereo unspecified)", "values": [{"measurement": "inhibition", "setting": "[1]", "result": 85, "unit": "%"}, {"measurement": "IC50", "setting": "[2]", "result": 24, "unit": "µM"}]}
{"smiles": "CCN(CC)CCn1c(=N)n(CCN(CC)CC)c2ccccc21", "values": [{"measurement": "IC50", "setting": "[2]", "result": 59, "unit": "µM"}]}
{"smiles": "N=c1n(CCOCCOCCn2c(=N)n(Cc3ccccc3)c3ccccc32)c2ccccc2n1Cc1ccccc1", "values": [{"measurement": "IC50", "setting": "[3]", "result": 1.3, "unit": "µM"}, {"measurement": "IC50", "setting": "[4]", "result": 144, "unit": "µM"}, {"measurement": "IC50", "setting": "[5]", "result": "> 100", "unit": "µM"}, {"measurement": "IC50", "setting": "[2]", "result": 4, "unit": "µM"}, {"measurement": "Ki", "setting": "[2]", "result": 1.9, "unit": "µM"}]}
{"smiles": "CCn1c(=N)n(CCOCCOCCn2c(=N)n(CC)c3ccccc32)c2ccccc21", "values": [{"measurement": "IC50", "setting": "[2]", "result": "> 100", "unit": "µM"}]}
{"smiles": "CCN(CC)CCn1c(=N)n(CCOc2ccccc2)c2ccccc21", "values": [{"measurement": "IC50", "setting": "[2]", "result": 8, "unit": "µM"}]}
{"smiles": "Cc1ccc(C(O)Cn2c(=N)n(CCN(C)C)c3ccccc32)cc1", "note": "(stereo unspecified)", "values": [{"measurement": "IC50", "setting": "[2]", "result": 29, "unit": "µM"}]}
{"smiles": "CCN(CC)CCn1c(=N)n(CC(O)c2ccc(Cl)c(Cl)c2)c2ccccc21", "note": "(stereo unspecified)", "values": [{"measurement": "IC50", "setting": "[2]", "result": 9, "unit": "µM"}]}
{"smiles": "Cc1ccc(C(O)Cn2c(=N)n(CCN3CCCCC3)c3ccccc32)cc1", "note": "(stereo unspecified)", "values": [{"measurement": "IC50", "setting": "[2]", "result": 16, "unit": "µM"}]}
{"smiles": "N=c1n(CCN2CCCCC2)c2ccccc2n1CC(O)COc1ccc(Cl)cc1Cl", "note": "(stereo unspecified)", "values": [{"measurement": "IC50", "setting": "[2]", "result": 5, "unit": "µM"}]}
{"smiles": "N=c1n(CCN2CCOCC2)c2ccccc2n1CC(O)COc1ccccc1", "note": "(stereo unspecified)", "values": [{"measurement": "IC50", "setting": "[2]", "result": "> 100", "unit": "µM"}]}
{"smiles": "CN1CCCC(n2c(=N)n(CCOc3ccccc3)c3ccccc32)C1", "note": "(stereo unspecified)", "values": [{"measurement": "IC50", "setting": "[2]", "result": "> 100", "unit": "µM"}]}
{"smiles": "CCN(CC)CCn1c(=N)n(CC(=O)c2ccc(Cl)c(Cl)c2)c2ccccc21", "values": [{"measurement": "IC50", "setting": "[2]", "result": 10, "unit": "µM"}]}
{"smiles": "CC(C)(C)C(O)Cn1c(=N)n(CCN2CCCCC2)c2ccccc21", "note": "(stereo unspecified)", "values": [{"measurement": "inhibition", "setting": "[1]", "result": 66, "unit": "%"}, {"measurement": "IC50", "setting": "[2]", "result": "> 100", "unit": "µM"}]}
{"smiles": "Cc1ccc(C(O)Cn2c(=N)n(CCCN(C)C)c3ccccc32)cc1", "note": "(stereo unspecified)", "values": [{"measurement": "IC50", "setting": "[2]", "result": 35, "unit": "µM"}]}
{"smiles": "N=c1n(CCOc2ccccc2)c2ccccc2n1CCN1CCCCC1", "values": [{"measurement": "IC50", "setting": "[2]", "result": 4, "unit": "µM"}]}
{"smiles": "CCN(CC)CCn1c(=N)n(CC(O)c2ccc(C)cc2)c2ccccc21", "note": "(stereo unspecified)", "values": [{"measurement": "IC50", "setting": "[2]", "result": 19, "unit": "µM"}]}
{"smiles": "Cc1ccc(OCC(O)Cn2c(=N)n(CCN3CCOCC3)c3ccccc32)cc1", "note": "(stereo unspecified)", "values": [{"measurement": "IC50", "setting": "[2]", "result": "> 100", "unit": "µM"}]}
{"smiles": "CN(C)CCn1c(=N)n(CC(O)c2ccc(Cl)c(Cl)c2)c2ccccc21", "note": "(stereo unspecified)", "values": [{"measurement": "IC50", "setting": "[3]", "result": 0.6, "unit": "µM"}, {"measurement": "IC50", "setting": "[4]", "result": 46, "unit": "µM"}, {"measurement": "inhibition", "setting": "[1]", "result": 92, "unit": "%"}, {"measurement": "IC50", "setting": "[5]", "result": "> 100", "unit": "µM"}, {"measurement": "IC50", "setting": "[2]", "result": 10, "unit": "µM"}, {"measurement": "Ki", "setting": "[2]", "result": 5.4, "unit": "µM"}]}
{"smiles": "c1ccc(OCCNc2ccccc2NCCN2CCCCC2)cc1", "values": [{"measurement": "IC50", "setting": "[2]", "result": "> 100", "unit": "µM"}]}
{"smiles": "N=c1n(CCN2CCCCC2)c2ccccc2n1CC(O)COc1ccccc1", "note": "(stereo unspecified)", "values": [{"measurement": "IC50", "setting": "[2]", "result": 5, "unit": "µM"}]}
{"smiles": "N=c1n(CCCCCOc2ccccc2)c2ccccc2n1CCN1CCCCC1", "values": [{"measurement": "IC50", "setting": "[2]", "result": 8, "unit": "µM"}]}
{"smiles": "C=CCn1c(=N)n(CC(O)c2ccc(OCC)cc2)c2ccccc21", "note": "(stereo unspecified)", "values": [{"measurement": "inhibition", "setting": "[1]", "result": 6, "unit": "%"}, {"measurement": "IC50", "setting": "[2]", "result": "> 100", "unit": "µM"}]}
{"smiles": "N=c1n(Cc2ccccc2)c2ccccc2n1CC(O)c1ccc(Cl)cc1", "note": "(stereo unspecified)", "values": [{"measurement": "inhibition", "setting": "[1]", "result": 32, "unit": "%"}, {"measurement": "IC50", "setting": "[2]", "result": "> 100", "unit": "µM"}]}
{"smiles": "N=c1n(CCN2CCCCC2)c2ccccc2n1CC(O)c1ccc(Cl)c(Cl)c1", "note": "(stereo unspecified)", "values": [{"measurement": "IC50", "setting": "[3]", "result": 0.2, "unit": "µM"}, {"measurement": "IC50", "setting": "[4]", "result": 9, "unit": "µM"}, {"measurement": "IC50", "setting": "[5]", "result": "> 100", "unit": "µM"}, {"measurement": "IC50", "setting": "[2]", "result": 4, "unit": "µM"}, {"measurement": "Ki", "setting": "[2]", "result": 3.6, "unit": "µM"}]}
{"smiles": "C=CCn1c(=N)n(CCN(CC)CC)c2ccccc21", "values": [{"measurement": "inhibition", "setting": "[1]", "result": 31, "unit": "%"}, {"measurement": "IC50", "setting": "[2]", "result": "> 100", "unit": "µM"}]}
{"smiles": "Cc1ccc(OCC(O)Cn2c(=N)n(CCN3CCCCC3)c3ccccc32)cc1", "note": "(stereo unspecified)", "values": [{"measurement": "IC50", "setting": "[2]", "result": 9, "unit": "µM"}]}
{"smiles": "CC(=O)/N=c1/n(CCOc2ccccc2)c2ccccc2n1CCN1CCCCC1", "values": [{"measurement": "IC50", "setting": "[2]", "result": "> 100", "unit": "µM"}]}
{"smiles": "CCCCn1c(=N)n(CC(O)c2ccc(Br)cc2)c2ccccc21", "note": "(stereo unspecified)", "values": [{"measurement": "inhibition", "setting": "[1]", "result": 42, "unit": "%"}, {"measurement": "IC50", "setting": "[2]", "result": "> 100", "unit": "µM"}]}
{"smiles": "CCN(CC)CCn1c(=N)n(CC(=O)c2ccc(-c3ccccc3)cc2)c2ccccc21", "values": [{"measurement": "IC50", "setting": "[2]", "result": 25, "unit": "µM"}]}
{"smiles": "N=c1n(CCCOc2ccccc2)c2ccccc2n1CCN1CCCCC1", "values": [{"measurement": "IC50", "setting": "[2]", "result": 7, "unit": "µM"}]}
